M5 antag: blocks acetylcholine activation of human M5 receptor; P08912; CHO-hM5 cells, Fluo-8 calcium fluorescence, ACh EC80; inhibition, % at 3 µM; 360,000 tested, 0.59% active; AID 624040;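 active means inhibition above a per-plate cutoff, the mean of that plate's test compounds plus 3 SD, cut at about 27% in these data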;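 further: 0% = acetylcholine EC80 with DMSO and 100% = DMSO without agonist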
Target sequence (P08912 whole entry, looked up): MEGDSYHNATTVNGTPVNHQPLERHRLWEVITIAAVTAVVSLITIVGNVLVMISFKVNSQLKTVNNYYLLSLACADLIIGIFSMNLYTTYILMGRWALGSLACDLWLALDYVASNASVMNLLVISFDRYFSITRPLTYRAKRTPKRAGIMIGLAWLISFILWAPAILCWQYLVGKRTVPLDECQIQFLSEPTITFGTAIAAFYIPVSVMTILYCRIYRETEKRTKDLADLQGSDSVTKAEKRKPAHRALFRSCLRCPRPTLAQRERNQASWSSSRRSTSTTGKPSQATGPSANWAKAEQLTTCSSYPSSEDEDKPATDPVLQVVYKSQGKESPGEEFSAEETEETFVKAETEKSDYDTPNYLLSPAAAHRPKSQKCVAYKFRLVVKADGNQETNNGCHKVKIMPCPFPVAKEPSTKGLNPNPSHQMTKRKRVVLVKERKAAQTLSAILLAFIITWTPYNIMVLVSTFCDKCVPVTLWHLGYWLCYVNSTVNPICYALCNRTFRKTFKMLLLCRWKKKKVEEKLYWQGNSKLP
CHRM5 PAM: CHRM5 positive allosteric modulation. P08912. CHO-K1 hM5, Fluo-8 calcium, ACh EC20 PAM; 0% = ACh EC20, 100% = ACh EC100. activation, % at 3 µM. 360,000 tested, 0.3% active. AID 624038;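 active means activation above the run cutoff, the mean activation of all test compounds plus 3 SD, cut at about 18% in these data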
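system = human M5 receptor in CHO-K1 cells | compound = one concentration, 3 µM final (nominal) | schedule = Post-acetylcholine fluorescence recording 140 s | signal = Fluo-8 calcium dye fluorescence, kinetic read | benchmarks = low control EC20 acetylcholine (0%), high control EC100 acetylcholine (100%) | repeats = singlicate, one well per test compound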
CHRM4 PAM: positive allosteric modulators of human muscarinic M4 receptor. CHO-K1 hM4/Gqi5, Fluo-8 calcium fluorescence, ACh EC20; 0% = ACh EC20, 100% = maximal ACh. AID 624126. 360,000 tested, 0.4% active. activation, % at 3 µM;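 active means activation above its plate's cutoff, the mean activation of sample wells plus 3 SD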
CHRM4 antagonist: blocks acetylcholine activation of human M4 receptor; P08173; CHO-hM4 cells, ACh EC80, Fluo-8 calcium fluorescence; inhibition, % at 3 µM; 360,000 tested, 0.73% active; AID 624125;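 active means inhibition above its plate's cutoff, the mean inhibition of sample wells plus 3 SD, cut at about 27% in these data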;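 further: 0% = acetylcholine EC80 with DMSO and 100% = DMSO without agonist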
M4 ag: CHRM4 agonism in calcium assay | CHO-K1 hM4/Gqi5, Fluo-8 calcium fluorescence; vehicle 0%, full acetylcholine response 100% | P08173 | 360,000 tested, 0.14% active | activation, % at 3 µM;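 active means activation above the run mean over all test wells plus 3 SD, cut at about 32% in these data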;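 further: peak over basal fluorescence ratio per well then scaled between controls; 0% = DMSO wells and 100% = acetylcholine at EC100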
CHRM5 agonist: CHRM5 agonism in calcium assay; P08912; CHO-K1 hM5 cells, Fluo-8 calcium fluorescence; 0% DMSO wells, 100% maximal acetylcholine response; activation, % at 3 µM; 360,000 tested, 0.19% active;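 active means activation above the run's mean over test compounds plus 3 SD, cut at about 23% in these data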;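 further: signal is peak over basal fluorescence ratio across the kinetic read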
Starred values were filed as active, the others as inactive. Sampled rows, rich in hits. Any-hit rate of the full collection: about 1.8%.

SMILES	M5 antag	CHRM5 PAM	CHRM4 PAM	CHRM4 antagonist	M4 ag	CHRM5 agonist
O=C(N/N=C/c1cccc2cccnc12)c1ccccc1O	25.5	-8.8	-26.2	35.1*	7.1	5.2
CC1(C)CC(NC(=O)c2ccc(-c3ccc([N+](=O)[O-])cc3)o2)CC(C)(C)N1	-8.2	5.5	19.9*	3.3	-0.1	-6.1
COc1ccc(CC(=O)OCC(=O)N2CCCc3ccccc32)cc1OC	0.4	-1.4	-1.9	-20.0	1.9	3.2
CCn1c(SCc2ccc(Cl)cc2)nc2nc3c(cc2c1=O)CCCC3	0.8	-1.1	28.3*	-3.5	-2.1	-0.8
Cn1c(=O)cc(OCCCC(=O)Nc2cccnc2)c2ccccc21	3.1	13.3	20.8	36.6*	1.9	-1.9
COc1ccc(/C=C/C(=O)NC(=S)NNC(=O)c2cnccn2)cc1	-1.0	-1.4	0.0	2.3	0.0	1.4
CCCCn1nc(C(=O)N(C)C2CCCCC2)c2ccccc2c1=O	-4.0	-5.1	-0.6	-4.8	2.4	1.9
COc1ccccc1CNc1nc(NCc2ccccc2)nc2ccsc12	76.0*	-22.0	-15.2	92.3*	75.3*	35.9*
Cc1nn(CCOc2ccccc2)c(=O)n1-c1c(F)cccc1F	-4.1	1.5	31.5*	30.7*	1.6	0.4
CN(CCCN1CCCCC1)C(=O)c1cc(COc2ccc(F)cc2F)on1	16.2	-5.1	-15.3	35.8*	0.2	-8.3
CC1=CC(C)(C)N2C(=O)C(=Nc3ccc(O)cc3)c3cccc1c32	5.1	6.3	22.7	25.6	-0.4	38.0*
CCC(C)(C)c1ccc(OCCCC[n+]2ccccc2)c(C(C)(C)CC)c1	21.3	-19.8	-15.6	22.0	8.2	-9.6
CCCn1ncc(CN2CCCC(C(=O)c3cccc(OC(C)C)c3)C2)c1C (centres undefined)	15.5	-25.0	-51.1	65.6*	0.9	-18.9
O=C(NC1CCCCCCC1)c1cc(COc2ccc3ncccc3c2)on1	35.6*	-32.6	-25.5	34.0*	12.9	-3.8
COc1ccc(S(=O)(=O)Nc2cccc(/C=C/C(=O)O)c2)cc1	3.5	0.2	12.4	0.9	-0.6	-0.8
CC1Oc2ccccc2N(CC(=O)NCc2ccccc2)C1=O (centres undefined)	8.6	2.4	23.4*	-11.2	3.8	-0.2
CSc1ncc(CN2CCN(C3CCCC3)C(CCO)C2)cn1 (centres undefined)	2.6	1.3	-41.2	41.8*	0.2	-9.9
COc1ccc(C2=NS(=O)(=O)N(C)C(C(=O)N3CCC(C(N)=O)CC3)=C2)cc1	2.8	-11.2	-12.5	33.9*	1.0	2.0
CC(C)NS(=O)(=O)c1cccc2nsnc12	3.0	-0.2	27.4*	11.4	2.3	-0.2
Cc1noc(C)c1CN(C(=S)NC1CC2CCC1C2)c1ccccc1 (centres undefined)	-5.4	22.6*	-0.1	-5.1	-1.1	-6.6
CCCCc1nnc(NC(=O)C23CC4CC(CC(NC(C)=O)(C4)C2)C3)s1	33.4*	-10.7	-3.7	10.9	1.1	-3.4
COc1ccc(NC(=O)C2CCN(c3nc(-c4ccc(OC)cc4)no3)CC2)cc1	-2.5	-0.4	-1.4	-5.0	1.6	0.8
Nc1ccn([C@@H]2O[C@H](CNCc3ccc(Oc4cc(-n5cccn5)ncn4)cc3)[C@@H](O)[C@H]2O)c(=O)n1	16.5	-3.3	15.8	-15.1	-1.2	0.9
Nc1nc(N)nc(-c2cc(O)ccc2O)n1	2.6	-0.3	7.7	-4.0	1.2	1.9
O=C(Nc1ccncc1)c1cc2ccccc2cc1O	-0.7	-3.5	0.6	-11.6	19.9	8.2
SMILES	M5 antag	CHRM5 PAM	CHRM4 PAM	CHRM4 antagonist	M4 ag	CHRM5 agonist
O=C(COC(=O)C1(c2ccccc2)CC1)NNC(=O)c1ccccc1F	2.7	0.3	3.8	-14.1	0.7	1.5
Oc1ccc(/C=N/Nc2ccc(C(F)(F)F)cn2)cc1	1.5	-4.3	-6.5	-2.7	3.4	5.8
NC(=O)NC(=O)COC(=O)CC12CC3CC(CC(C3)C1)C2	-7.8	20.2*	9.6	-0.7	1.7	1.0
CCCCNC(=O)C1(C)CCN1C(=O)c1ccc(F)cc1Cl (centres undefined)	6.4	-3.2	2.2	-1.9	0.3	-0.6
CCN(CC(=O)Nc1c(F)cccc1F)C(=O)/C=C/c1ccc(C)cc1	-3.2	1.6	3.1	-25.5	1.4	-0.6
Cc1sc2ncnc(NCC(c3ccco3)N3CCCC3)c2c1C (centres undefined)	15.4	-20.5	-22.6	39.7*	2.1	-7.0
O=C(C=Cc1ccccc1)c1cccs1	5.5	2.5	1.2	4.6	-0.1	1.5
CCOC(=O)CN1CC(C)(C)N(CC(=O)OCC)CC1(C)C	22.3	-14.6	4.3	-4.6	0.8	-4.2
OC(CCCN1CCCCC1)(c1ccccc1)c1ccccc1	24.2	-17.9	-17.7	47.2*	0.6	-1.3
Cc1[nH]c2ccccc2c1/C=N/NC(=O)c1cc(-c2ccncc2)nc2ccccc12	24.1	31.1*	-6.3	1.4	12.9	1.1
Cc1ccc(Sc2c([N+](=O)[O-])ncn2C)cc1	1.4	-0.3	0.5	6.7	0.1	-3.3
CC(C)C1C(=O)N(Cc2cn(Cc3ccco3)nn2)CCS(=O)(=O)N1Cc1ccc(-c2cccc(N(C)C)c2)cc1 (centres undefined)	-5.5	6.4	17.8*	-13.5	-2.4	-0.3
Cc1ccc([N+](=O)[O-])c(OCCN2CCCCCC2)c1	0.7	-6.1	-6.2	-12.7	2.1	-9.8
CCCn1c(-c2ccncc2)n[nH]c1=S	-0.5	21.9*	6.9	-3.9	2.2	1.4
COc1ccc(Oc2nnc(-c3ccccc3)cc2C#N)cc1	0.1	9.8	26.7*	-0.3	1.2	-1.9
CN1CCC(=NNc2ccc(S(=O)(=O)N3CCOCC3)cc2[N+](=O)[O-])CC1	1.9	-4.0	-2.2	8.9	0.2	-3.6
O=C(Nc1ccc(N2CCOCC2)cc1)Nc1ccc(Cl)c(Cl)c1	39.0*	-24.3	-18.4	47.9*	43.1*	14.9
CC(c1ccccc1)N1CC(C(=O)N2CCN(c3ccc(F)cc3)CC2)CC1=O (centres undefined)	5.4	0.8	-0.7	2.8	1.6	1.9
CC(C)(C)n1nnnc1C(c1cc2ccccc2o1)N1CCCCC1 (centres undefined)	-1.4	-6.4	2.5	0.9	-2.2	-1.1
